ChEMBL document CHEMBL1129957, “Synthesis, antiproliferative and antiviral activity of imidazo[4,5-d]isothiazole nucleosides as 5:5 fused analogs of nebularine and 6-methylpurine ribonucleoside” (J Med Chem, 1997)

What was measured:
[1] = test system: HFF; assay: Inhibition against human foreskin fibroblast (HFF) in a visual assay at time of plaque enumeration; format: functional, cell-based
Procedure, shortened: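 Stationary uninfected HFF cells, grown in MEM with 10% fetal bovine serum, inspected microscopically for cytotoxicity, scored visually when plaques were counted in the HCMV plaque assay.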

[2] = test system: KB; assay: Antiproliferative activity against KB cell; format: functional, cell-based; conditions: Homo sapiens
Procedure, shortened: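 KB cells seeded at 3000-5000/well, compound added after overnight culture at 37 °C in quadruplicate at six to eight concentrations; 48 h incubation (about two population doublings) in CO2 incubator; ethanol fixation, 0.1% crystal violet stain, eluted dye read at 570 nm. IC50 from linear regression of percent inhibition against log concentration.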

[3] = test system: L1210; assay: Antiproliferative activity against murine L1210 cells; format: functional, cell-based; conditions: Mus musculus
Procedure, shortened: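 Murine L1210 leukemia cells in Fischer's medium with 10% heat-inactivated horse serum; cells counted at 0, 24, 48, 72, 96 h with compound; growth rate from slope of semilog cell number vs time, as percent of control (doubling time 12 h). IC50 = concentration halving growth rate; average of two or three experiments.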

[4] = test system: Human betaherpesvirus 5; assay: Antiviral activity against human cytomegalovirus (HCMV) in plaque reduction assay; format: functional, organism-based
Procedure, shortened: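 HFF cells infected with roughly 100 pfu HCMV Towne per cm2; after adsorption, drug in growth medium at four to eight concentrations in duplicate wells; 7 days at 37 °C, crystal violet staining, microscopic plaque counts as percent reduction versus no-drug control. IC50 by regression on log concentration; average of duplicate experiments.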

[5] = test system: Human alphaherpesvirus 1; assay: Antiviral activity against herpes simplex virus type 1 (HSV-1) by ELISA test; format: functional, organism-based
Procedure, shortened: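 BSC-1 cells (10 000/well) in MEM(E) plus 10% calf serum, incubated overnight at 37 °C, then drug in quadruplicate plus HSV-1 KOS at 100 pfu/well; 3 days at 37 °C; HRP-conjugated rabbit anti-HSV-1 antibody, TMB substrate, absorbance at 450 and 570 nm. Percent reduction versus virus-only control; IC50 by regression on log concentration.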

Compound	IC50 [1]	IC50 [2]	IC50 [3]	IC50 [4]	IC50 [5]
c1ccc(CSc2nc3cnsc3[nH]2)cc1	14 µM	0.2 µM	0.3 µM	21 µM	15 µM
Cc1nsc2c1nc(SCc1ccccc1)n2[C@@H]1O[C@H](CO)[C@@H](O)[C@H]1O	> 100 µM	> 100 µM	> 100 µM	> 100 µM	> 100 µM
Cc1nsc2c1ncn2[C@@H]1O[C@H](CO)[C@@H](O)[C@@H]1O	> 100 µM	> 100 µM	> 100 µM	> 100 µM	> 100 µM
CSc1nc2sncc2n1[C@@H]1O[C@H](CO)[C@@H](O)[C@H]1O	21 µM	15 µM	8.6 µM	32 µM	20 µM
CSc1nc2c(C)nsc2n1[C@@H]1O[C@H](CO)[C@@H](O)[C@H]1O	> 100 µM	> 100 µM	> 100 µM	> 100 µM	> 100 µM
CSc1nc2cnsc2n1[C@@H]1O[C@H](CO)[C@@H](O)[C@H]1O	> 100 µM	> 100 µM	> 100 µM	> 100 µM	> 100 µM
CSc1nc2sncc2n1[C@@H]1O[C@H](CO)[C@@H](O)[C@@H]1O	21 µM	15 µM	11 µM	32 µM	25 µM
CSc1nc2c(C)nsc2n1[C@@H]1O[C@H](CO)[C@@H](O)[C@@H]1O	> 100 µM	> 100 µM	> 100 µM	> 100 µM	> 100 µM
Cc1nsc2c1nc(SCc1ccccc1)n2[C@@H]1O[C@H](CO)[C@@H](O)[C@@H]1O	> 100 µM	> 100 µM	> 100 µM	> 100 µM	> 100 µM
CSc1nc2cnsc2n1[C@@H]1O[C@H](CO)[C@@H](O)[C@@H]1O	> 100 µM	> 100 µM	> 100 µM	> 100 µM	100 µM
Cc1nsc2c1ncn2[C@@H]1O[C@H](CO)[C@@H](O)[C@H]1O	150 µM	90 µM	10 µM	> 100 µM	> 100 µM
CSc1nc2sncc2n1[C@H]1C[C@H](O)[C@@H](CO)O1	15 µM	6 µM	20 µM	22 µM	10 µM
OC[C@H]1O[C@@H](n2c(SCc3ccccc3)nc3sncc32)C[C@@H]1O	2.1 µM	3 µM	2.2 µM	3.2 µM	15 µM
CSc1nc2snc(C)c2n1[C@H]1C[C@H](O)[C@@H](CO)O1	32 µM	30 µM	33 µM	32 µM	60 µM
CSc1nc2c(C)nsc2n1[C@H]1C[C@H](O)[C@@H](CO)O1	> 100 µM	> 100 µM	> 100 µM	> 100 µM	> 100 µM
CSc1nc2cnsc2n1[C@H]1C[C@H](O)[C@@H](CO)O1	> 100 µM	> 100 µM	> 100 µM	> 100 µM	> 100 µM
Cc1nsc2ncn([C@H]3C[C@H](O)[C@@H](CO)O3)c12	> 100 µM	> 100 µM	78 µM	> 100 µM	> 100 µM
OC[C@H]1O[C@@H](n2c(SCc3ccccc3)nc3cnsc32)C[C@@H]1O	> 100 µM	> 100 µM	8 µM	> 100 µM	> 100 µM
Cc1nsc2c1nc(SCc1ccccc1)n2[C@H]1C[C@H](O)[C@@H](CO)O1	> 100 µM	> 100 µM	> 100 µM	> 100 µM	> 100 µM
Cc1nsc2c1ncn2[C@H]1C[C@H](O)[C@@H](CO)O1	> 100 µM	> 100 µM	> 100 µM	> 100 µM	> 100 µM
Cc1nsc2[nH]c(SCc3ccccc3)nc12	10 µM	9 µM	7 µM	21 µM	45 µM
Cc1nsc2[nH]cnc12	32 µM	20 µM	17 µM	32 µM	45 µM
CSc1nc2cnsc2[nH]1	32 µM	15 µM	7 µM	32 µM	45 µM
CSc1nc2c(C)nsc2[nH]1	26 µM	60 µM	13 µM	18 µM	60 µM
OC[C@H]1OC(n2c(SCc3ccccc3)nc3cnsc32)[C@@H](O)[C@@H]1O (stereo not given in full)	> 100 µM	> 100 µM	> 100 µM	> 100 µM	> 100 µM
OC[C@H]1OC(n2c(SCc3ccccc3)nc3sncc32)[C@@H](O)[C@@H]1O (stereo not given in full)	2.1 µM	3 µM	1.5 µM	3.2 µM	> 100 µM
Cc1nsc2ncn(C3O[C@H](CO)[C@@H](O)[C@H]3O)c12 (stereo not given in full)	32 µM	> 100 µM	100 µM	32 µM	70 µM
